Columns and labels:
[1] = Cmax in CD1 mouse at 30 mg/kg, po by HPLC coupled to tandem mass spectrometry; format: ADME, organism-based; set-up: dose 30 mg/kg, route oral; conditions: in vivo
In short: (§1)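 Adult female CD-1 mice were dosed 10 mg/kg by iv injection or 30 mg/kg by oral gavage, with the compound in 100% saline. Blood samples were collected and drug content was measured by HPLC-tandem MS.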

[2] = Terminal half life in CD1 mouse at 10 mg/kg, iv by HPLC coupled to tandem mass spectrometry; format: ADME, organism-based; conditions: in vivo, read-out: beta t1/2 (converted); in short: as §1
Mus musculus [3] = test: Oral bioavailability in CD1 mouse at 30 mg/kg by HPLC coupled to tandem mass spectrometry; format: ADME, organism-based; conditions: in vivo; in short: as §1
[4] = Terminal half life in CD1 mouse at 30 mg/kg, po by HPLC coupled to tandem mass spectrometry; format: ADME, organism-based; conditions: in vivo, read-out: beta t1/2 (converted); in short: as §1
Plasmodium falciparum = test: Antimalarial activity against chloroquine-sensitive Plasmodium falciparum 3D7 cultured in human erythrocytes incubated for 72 hrs by [3H]-hypoxanthine incorporation assay; format: functional, organism-based
[5] = Volume of distribution at steady state in CD1 mouse at 10 mg/kg, iv by HPLC coupled to tandem mass spectrometry; format: ADME, organism-based; conditions: in vivo, read-out: Vdss; in short: as §1
[6] = Clearance in CD1 mouse at 10 mg/kg, iv by HPLC coupled to tandem mass spectrometry; format: ADME, organism-based; conditions: in vivo; in short: as §1
Plasmodium berghei [7] = test: Antiplasmodial activity against Plasmodium berghei infected in Swiss Webster mouse assessed as mouse survival at 11 mg/kg, po dosed once daily for 4 consecutive days beginning 1 hr after initial infection and measured on day 12 post infection by Giemsa staining method; format: functional
In short: (§2)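 Female Swiss Webster mice (about 20 g) infected ip with 6 × 10^6 P. berghei-infected erythrocytes. Oral gavage once daily for 4 days, starting 1 h after infection. Vehicle PEG300/propylene glycol/water (55/25/20 by weight). Giemsa-smear parasitemia counted daily from day 4. Mice euthanised above 50% parasitemia. Survival followed to day 21, 5 mice per dose, chloroquine 30 mg/kg as reference.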

Plasmodium berghei [8] = test: Antiplasmodial activity against Plasmodium berghei infected in Swiss Webster mouse assessed as mouse survival at 11 mg/kg, po dosed once daily for 4 consecutive days beginning 1 hr after initial infection and measured on day 11 post infection by Giemsa staining method; format: functional; in short: as §2
Mus musculus [9] = test: Terminal half life in CD1 mouse assessed as 5-(1-hydroxy-1,3-dihydrobenzo[c][1,2]oxaborol-6-yloxy)pyrazine-2-carboxylic acid level at 5 mg/kg, iv by HPLC coupled to tandem mass spectrometry; format: ADME, organism-based; conditions: in vivo
In short: (§3)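 The parent ester was given to adult female CD-1 mice at 5 mg/kg, iv or by oral gavage, in PEG 400/dimethylacetamide/water (45/10/45, pH 5.8). Blood was sampled, and the acid formed from the ester in vivo was quantified by HPLC-tandem MS to derive its PK parameters.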

Plasmodium berghei [10] = test: Antiplasmodial activity against Plasmodium berghei infected in Swiss Webster mouse assessed as mouse survival at 3 mg/kg, po dosed once daily for 4 consecutive days beginning 1 hr after initial infection and measured on day 9 post infection by Giemsa staining method
Mus musculus [11] = test: Tmax in CD1 mouse assessed as 5-(1-hydroxy-1,3-dihydrobenzo[c][1,2]oxaborol-6-yloxy)pyrazine-2-carboxylic acid level at 5 mg/kg, po by HPLC coupled to tandem mass spectrometry; format: ADME, organism-based; conditions: in vivo; in short: as §3
Plasmodium berghei [12] = test: Antiplasmodial activity against Plasmodium berghei infected in Swiss Webster mouse assessed as mouse survival at 33 mg/kg, po dosed once daily for 4 consecutive days beginning 1 hr after initial infection and measured on day 13 post infection by Giemsa staining method; format: functional
In short: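 Female Swiss Webster mice (about 20 g) were infected ip with 6 × 10^6 P. berghei-infected erythrocytes from a donor mouse. They were dosed by oral gavage once daily for 4 days, starting 1 h post-infection, in PEG 300/propylene glycol/water (55/25/20 by weight). Parasitemia was read daily on Giemsa smears from day 4, and mice were euthanized above 50% parasitemia. Percent survival was tracked to 21 days.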

[13] = Stability in mouse liver microsomes assessed as compound remaining at 1 uM incubated for 1 hr in presence of NADPH by LC/MS/MS method; format: ADME
In short: (§4)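 Compound at 1 μM final (from a 1 mg/mL DMSO stock) was incubated with mouse or human liver microsomes (0.5 mg/mL protein) in 100 mM potassium phosphate, pH 7.4, at 37 °C with shaking, with or without 1 mM NADPH. Samples were taken over 0–120 min and tested in duplicate. Reactions were quenched with cold acetonitrile plus internal standard and analyzed by LC/MS/MS.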

Plasmodium berghei [14] = test: Antiplasmodial activity against Plasmodium berghei infected in Swiss Webster mouse assessed as mouse survival at 100 mg/kg, po dosed once daily for 4 consecutive days beginning 1 hr after initial infection and measured on day 13 post infection by Giemsa staining method; format: functional; in short: as §2
Mus musculus [15] = test: AUC (0 to infinity) in CD1 mouse assessed as 5-(1-hydroxy-1,3-dihydrobenzo[c][1,2]oxaborol-6-yloxy)pyrazine-2-carboxylic acid level at 5 mg/kg, po by HPLC coupled to tandem mass spectrometry; format: ADME, organism-based; set-up: dose 5 mg/kg, route oral, time infinity; conditions: in vivo; in short: as §3
[16] = Terminal half life in CD1 mouse at 5 mg/kg, po by HPLC coupled to tandem mass spectrometry; format: ADME, organism-based; conditions: in vivo, read-out: beta t1/2 (converted)
In short: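 Adult female CD-1 mice were given oral gavage at 5 mg/kg in a formulated solution, either PEG 400/dimethylacetamide/water (45/10/45, pH 5.8) or PEG 300/propylene glycol/water (55/25/20, pH 5.9). Blood samples were analysed for drug by HPLC-tandem MS, and the terminal half-life was derived.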

Plasmodium berghei [17] = test: Antiplasmodial activity against Plasmodium berghei infected in Swiss Webster mouse assessed as mouse survival at 100 mg/kg, po dosed once daily for 4 consecutive days beginning 1 hr after initial infection and measured on day 20 post infection by Giemsa staining method; format: functional; in short: as §2
Plasmodium berghei [18] = test: Antiplasmodial activity against Plasmodium berghei infected in Swiss Webster mouse assessed as mouse survival at 3 mg/kg, po dosed once daily for 4 consecutive days beginning 1 hr after initial infection and measured on day 12 post infection by Giemsa staining method; format: functional; in short: as §2
[19] = AUC (0 to infinity) in CD1 mouse at 5 mg/kg, po by HPLC coupled to tandem mass spectrometry; format: ADME, organism-based; set-up: dose 5 mg/kg, route oral, time infinity; conditions: in vivo
In short: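 Adult female CD-1 mice received 5 mg/kg by both the iv and the oral-gavage route. Two vehicles were used: PEG 400/dimethylacetamide/water (45/10/45, pH 5.8), or PEG 300/propylene glycol/water (55/25/20, pH 5.9). Blood samples were collected and drug was quantified by HPLC-tandem MS.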

Mus musculus [20] = test: AUC (0 to infinity) in CD1 mouse assessed as 5-(1-hydroxy-1,3-dihydrobenzo[c][1,2]oxaborol-6-yloxy)pyrazine-2-carboxylic acid level at 5 mg/kg, iv by HPLC coupled to tandem mass spectrometry; format: ADME, organism-based; set-up: dose 5 mg/kg, route intravenous, time infinity; conditions: in vivo; in short: as §3
Liver microsome = test: Stability in human liver microsomes assessed as compound remaining at 1 uM incubated for 1 hr in absence of NADPH by LC/MS/MS method; format: ADME; in short: as §4
Plasmodium berghei [21] = test: Antiplasmodial activity against Plasmodium berghei infected in Swiss Webster mouse assessed as mouse survival at 200 mg/kg, po dosed once daily for 4 consecutive days beginning 1 hr after initial infection and measured on day 5 post infection by Giemsa staining method; format: functional; in short: as §2
Plasmodium berghei [22] = test: Antiplasmodial activity against Plasmodium berghei infected in Swiss Webster mouse assessed as mouse survival at 200 mg/kg, po dosed once daily for 4 consecutive days beginning 1 hr after initial infection and measured on day 8 post infection by Giemsa staining method; format: functional; in short: as §2

`O=C(O)c1cnc(Oc2ccc3c(c2)B(O)OC3)cn1` showed a Cmax [1] of 19500 ng/mL, a half-life [2] of 1.1 h and an F (Mus musculus [3]) of 67%. It also gave a half-life [4] of 0.23 h, an IC50 (Plasmodium falciparum) of 300 nM and a Vd [5] of 0.848 L/kg. For the same compound, the clearance [6] was 38.8 mL/min/kg, the survival at 11 mg/kg (Plasmodium berghei [7]) was 0% and the survival at 11 mg/kg (Plasmodium berghei [8]) was 20%.

For `COC(=O)c1cnc(Oc2ccc3c(c2)B(O)OC3)cn1`, the “beta t1/2” value (Mus musculus [9]) was 7.8 min, the survival at 3 mg/kg (Plasmodium berghei [10]) was 40% and the Tmax (Mus musculus [11]) was 0.25 h. It also gave a survival at 33 mg/kg (Plasmodium berghei [12]) of 0%, a Stability [13] of 0% and a survival at 100 mg/kg (Plasmodium berghei [14]) of 60%. It also gave an AUC (Mus musculus [15]) of 610 ng·h/mL, a half-life [16] of 1 h and a survival at 100 mg/kg (Plasmodium berghei [17]) of 0%. The survival at 11 mg/kg (Plasmodium berghei [7]) was 0%, the survival at 11 mg/kg (Plasmodium berghei [8]) was 80% and the survival at 3 mg/kg (Plasmodium berghei [18]) was 0%. The AUC(0-inf) [19] was 100 ng·h/mL and the AUC (Mus musculus [20]) was 990 ng·h/mL.

`NC(=O)c1cnc(Oc2ccc3c(c2)B(O)OC3)cn1` gave a Stability (Liver microsome) of 100%, a survival at 200 mg/kg (Plasmodium berghei [21]) of 100% and a Stability [13] of 97%. It also gave a half-life [16] of 2.1 h, a survival at 200 mg/kg (Plasmodium berghei [22]) of 100% and an AUC(0-inf) [19] of 2290 ng·h/mL.

From ChEMBL document CHEMBL3580633, “Benzoxaborole antimalarial agents. Part 4. Discovery of potent 6-(2-(alkoxycarbonyl)pyrazinyl-5-oxy)-1,3-dihydro-1-hydroxy-2,1-benzoxaboroles” (J Med Chem, 2015)
